Assay results: ChEMBL document CHEMBL4513216, “Probing the Open Global Health Chemical Diversity Library for Multistage-Active Starting Points for Next-Generation Antimalarials” (ACS Infect Dis, 2020)

experiment: Toxicity liver stage against HepG2, at 10uM; format: cell-based; design: test concentration 10 uM, cell line HepG2-A16-CD81EGFP; settings: human, HepG2-A16-CD81EGFP cells; read-out: INHIBITION
Outline: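 Uninfected HepG2-A16-CD81EGFP cells, 3 × 10^3 per well, 1536-well, plated on prespotted compound at 10 μM final, parasite-free screening media added to match infected plates; puromycin 10 μM positive, DMSO 0.5% negative; run in parallel with 48 h PbLuc assay at 37 °C, 5% CO2; viability by CellTiter-Glo luminescence, normalized to controls.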

SMILES	cytotoxicity at 10 µM
COc1ccc(CN2C[C@@H](F)[C@@H](OCc3nc4cnccc4[nH]3)C2)cn1	2.08%
O=C(Nc1ccccc1)[C@H]1O[C@H](CCN2CCNCC2)CC[C@@H]1O	-7.49%
O[C@@H]1C[C@@H](c2nc(-c3ccccc3)no2)N(Cc2ccncc2)C1	2.77%
CSc1ncccc1C(=O)NCc1ccc(N(C)C)cc1	4.74%
CC(=O)N1N=C(c2cccs2)OC1C(=O)Nc1ccc(C)cc1 (stereo not drawn)	-4.14%
C=C(C)COc1ccc(C(CC(=O)OC)c2oc(C)cc(=O)c2O)cc1 (stereo not drawn)	-9.24%
CC1CCN(c2ccc(=O)n(CC(=O)NCCc3ccccc3)n2)CC1	0.277%
COc1ccc(S(=O)(=O)NCC(c2cccn2C)N(C)C)c(C)c1 (stereo not drawn)	7.78%
Cc1noc(C)c1CN1C[C@@H]2OCCN(Cc3cnn(C)c3)[C@@H]2C1	-139%
Cc1cnc(C(=O)N2CCC3(CC2)CC(c2ccccc2)C(=O)N3)cn1 (stereo not drawn)	4.9%
CC(C)n1[nH]c(=O)c2c1NC(=O)CC2C1CCCCC1 (stereo not drawn)	-12.9%
CC(Cn1cc(Br)cn1)C(=O)Nc1ccncc1 (stereo not drawn)	-2.82%
Cc1cccc(N2CCCN=C2NC(=O)c2cccc(Cl)c2)c1	6.39%
O=C1CNc2ncnc(NCc3cccs3)c2N1	2.99%
O=C(CCn1nc(C(F)(F)F)c(Br)c1C1CC1)NN1CCOCC1	8.85%
CCN(CC)S(=O)(=O)N1CCCC1c1nnc2n1CCN(C)CC2 (stereo not drawn)	0.45%
O=C(O)[C@@H]1OCC(=O)N(Cc2cccc(Cl)c2)[C@@H]1c1ccccc1	3.94%
CN1CCCC1c1ccnc(-c2ccccc2)n1 (stereo not drawn)	2.77%
O=C(NCC1(O)COCCN(Cc2cccc(O)c2)C1)c1cnccn1 (stereo not drawn)	-6.49%
Cc1cccc(CNC(Cc2ccsc2)c2nccs2)n1 (stereo not drawn)	2.83%
CC(C)(C)c1cc(NC(=O)CN(Cc2cccs2)Cc2cccs2)on1	14.2%

SMILES	cytotoxicity at 10 µM
CC(=O)N1CCC(C(=O)Nc2nnc(C(F)(F)F)[nH]2)CC1	-3.37%
Cc1n[nH]c(-c2ccc(NC(=O)C(C)(C)N3CCN(C)CC3)cc2)n1	-0.876%
Cc1cc(OC(F)F)c(C(=O)NCC(O)c2cccc(F)c2)s1 (stereo not drawn)	-4.3%
O=C(Nc1cccnc1)C1=Cc2ccccc2OC1	4.19%
COc1cccc(COC(C)C(=O)N(C)Cc2nnc3n2CCC3)c1 (stereo not drawn)	6.32%
O=C(NCc1cc(-c2ccccc2)no1)NC1CCCCNC1=O (stereo not drawn)	-145%
CC(C)c1noc(OCC(=O)N2CCCCC2C)n1 (stereo not drawn)	1.45%
CCc1cnc(CNC(=O)NCCCO)s1	-5.42%
CC(O)(CNc1ccc(Cl)c(C#N)n1)c1ccccc1 (stereo not drawn)	-9.06%
Cc1nc(NC(=O)C(C)N(C)Cc2cccc(C#N)c2)sc1C (stereo not drawn)	-0.506%
Cc1c(C(=O)N2CC(C)(C)C2(C)C)nnn1-c1cccc2cnccc12	9.68%
O=C(CCNc1ncccn1)NCc1ccc(Br)s1	6.72%
CC(C)Oc1ccc(C(=O)Cn2cnnc2[S+](C)[O-])cc1 (stereo not drawn)	-4.68%
COc1ccc(C(=O)O)c(OCC(=O)NC(C)c2ccccc2)c1 (stereo not drawn)	1.97%
O=C(CCNC(=O)N1CCC(c2ccccc2)C1)N1CCCCC1 (stereo not drawn)	-3.41%
CS(=O)(=O)NCCC1CCCCN1C(=O)NCCc1ccccn1 (stereo not drawn)	-4.24%
CS(=O)(=O)N1CCc2c(cccc2NC(=O)NC2CCCC2)C1	-6.78%
COc1cccc(OCC(=O)Nc2cc(C)cnc2OC)c1	-11.4%
O=C(COC1CCCC1)NCCCn1nc2ccccn2c1=O	5.78%
Cc1nc(C2CCCN2CC(=O)Nc2c(C)nn(C)c2C)no1 (stereo not drawn)	-3.08%
CC(=O)Nc1cccc(CNC(=O)N(C)Cc2ccccc2)c1	-2.11%

SMILES	cytotoxicity at 10 µM
CC(C)Oc1ccccc1C(=O)NCCc1nncn1C	-7.71%
O=C(Nc1nncs1)N(Cc1cccc(F)c1)C1CC1	47.6%
CC(C)c1nc2c(n1C)CCN(CCCc1nc3ccccc3o1)C2	2.07%
CN(Cc1ccc(Br)s1)Cn1nc(-c2ccc(F)cc2)oc1=O	1.64%
COCCOc1cc(C(=O)N2CC(C)c3ccccc32)ccn1 (stereo not drawn)	2.16%
Cn1cnnc1CNC(=O)C1CCCN(Cc2ccccc2)C1 (stereo not drawn)	3.57%
CCC(CNS(=O)(=O)c1c[nH]cn1)Oc1ccccc1F (stereo not drawn)	7.22%
O=C1C(n2nnc(-c3cccs3)n2)CCN1CC(F)(F)F (stereo not drawn)	-0.0198%
COC(=O)C1CCCCN1Cc1cccc(C(=O)NCc2ccco2)c1 (stereo not drawn)	-12.5%
CCc1nsc(N2CCn3c(nnc3C(F)(F)F)C2)n1	-0.657%
Cc1cc(C)c(CNc2ncnc3ccsc23)c(=O)[nH]1	15.9%
Cc1c(CNC(=O)Nc2cccc3c2CCN3C)cnn1C	-1.02%
CC(C)c1nsc(N2CCc3sccc3C2)n1	20.9%
Clc1ccc(CN2CCN(Cn3nccc3-c3cccnc3)CC2)s1	8.64%
CS(=O)(=O)NCCC(=O)NC1CCc2nccn2C1 (stereo not drawn)	9.46%
COc1cc(C)c(C(C)NC(=O)Nc2nnc(C)s2)cc1OC (stereo not drawn)	1.03%
CCN(CC)C(=O)c1ccc(NC(=O)CNc2ccc(F)cc2Cl)cc1	-5.31%
CO[C@H]1CN(C(=O)c2ccnnc2)[C@@H]2COC[C@H]12	2.83%
Cc1cccc(C2CCCN(C(=O)CN3CCCC3=O)C2)c1 (stereo not drawn)	-0.942%
OC1(CN2CCc3nnc(Cc4cccnc4)n3CC2)CCCNC1 (stereo not drawn)	21.7%
Cn1cc(C(=O)N2CCCC(c3ncc[nH]3)C2)cn1 (stereo not drawn)	1.95%

SMILES	cytotoxicity at 10 µM
Cc1nnsc1CNC(=O)c1ccc2c(c1)nc(N1CCOCC1)n2C	-13.8%
Cc1cc(C(=O)NCc2cccnc2N2CCc3ccccc3C2)[nH]n1	14.4%
COCc1noc(-c2ccc(N(C)Cc3ncccc3C)nc2)n1	-0.0612%
CCC[C@H]1CN(CCS(C)(=O)=O)C[C@@H]1NC(=O)c1cccnn1	3.25%
Cn1c(N2CCOCC2)nc2cc(C(=O)N3CCCOCC3)ccc21	-1.29%
O=C(CN1CCCCCC1)NCCSc1cnn[nH]1	-7.15%
Cc1ccc(F)c(OC2(C(=O)O)CCN(C(=O)c3ccco3)CC2)c1	5.99%
CN(C)CC1(O)CCCN(c2nc(-c3ccccc3)no2)CC1 (stereo not drawn)	-4.6%
c1coc(-c2nc(CNC3CCCNC3)no2)c1 (stereo not drawn)	-25.2%
c1ccc(-c2nc3c(c(NCCc4c[nH]cn4)n2)CCNC3)cc1	-123%
Cn1ccnc1CN1CCCN(C(=O)c2ccc(O)nc2)CC1	-26.3%
CC(C)C(=O)NCc1ccc(N2CCCC2)nc1	-18.4%
CCCc1nc(C)c(C(=O)NCCNc2ncccc2C#N)s1	-19.5%
Cc1ccc(CN2CC(C(=O)Nc3ccccc3)C3(CCOCC3)C2)o1 (stereo not drawn)	0.927%
Cn1ccnc1CN1CC[C@H]2CO[C@H](CNc3ncccn3)[C@H]2C1	-5.81%
CCCNC(c1cccnc1)c1ccc(F)c(C)c1 (stereo not drawn)	0.821%
CCN1CCC2(CC1)CC(NC(=O)NC)c1cc(C)ccc12 (stereo not drawn)	-6.01%
Cn1cc(N2CC3(CCN(CC4CCOCC4)CC3)OCC2=O)cn1	-9.29%
CC(C)=CCN1C[C@@H]2CC[C@H]1CN(C(=O)Cc1c(C)[nH]c(C)nc1=O)C2	2.48%
CNc1nc2cn(C3CCCC3)c(=O)c-2c[nH]1	7.17%
